Activity calls are given as the source filed them. No cut-off for these calls is given here.
Legend:
MM1.S = assay: Cytotoxicity against human MM1S cells assessed as reduction in cell viability after 72 hrs by MTT assay; format: functional, cell-based
[1] = biological target: T1, Bromodomain-containing protein 4 (Homo sapiens, UniProt O60885); assay: Inhibition of BI-BODIPY binding to BRD4 bromodomain 1 (42 to 168 residues)(unknown origin) expressed in Escherichia coli BL21(DE3) by fluorescence anisotropy assay
Outline: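 Competition fluorescence anisotropy in 50 mM Tris, 100 mM NaCl, pH 7.4, 4 mM CHAPS, 0.5% DMSO; BrdT also contains 3 mM DTT. Tracer BI-BODIPY is at 0.025 μM. Protein is set at the level giving 80% tracer bound. Ex 485/em 535. A four-parameter IC50 is converted to Ki by a Cheng-Prusoff variant, from ≥3 independent experiments.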

[2] = biological target: T2, Bromodomain testis-specific protein (Homo sapiens, UniProt Q58F21); assay: Inhibition of BI-BODIPY binding to BRDT bromodomain 1 (29 to 134 residues) (unknown origin) expressed in Escherichia coli BL21(DE3) by fluorescence anisotropy assay
[3] = biological target: T1, Bromodomain-containing protein 4; assay: Binding affinity to 5FW-labeled BRD4 bromodomain 1 (unknown origin) expressed in Escherichia coli BL21(DE3) by PrOF NMR spectroscopic analysis
Outline: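 BrdT samples also contain 3 mM DTT. Spectra recorded with compound present and absent at 500 MHz, 90° flip angle, 0.7 s relaxation delay, 0.1 s acquisition, 500 transients. The read-out is broadening or shift of the binding-pocket Trp resonance.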

[4] = biological target: T2, Bromodomain testis-specific protein; assay: Binding affinity to BRDT bromodomain 1 (29 to 134 residues)(unknown origin) expressed in Escherichia coli BL21(DE3) assessed as change in melting temperature at 150 uM at 25 to 75 degC after 5 mins by SYPRO orange dye based differential scanning fluorimetric analysis
Outline: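 DSF with 10 μM BrdT(1) in 50 mM HEPES pH 7.5, 100 mM NaCl, with 5x SYPRO Orange. The 8-point dose range is 1250–9 μM at 2.5% DMSO, run in duplicate. After 5 min at 25 °C, samples are heated from 25 to 75 °C in 0.2 °C steps. Tm is the peak of the negative first derivative. ΔTm is taken against the DMSO control. Plates with Z' below 0.5 are excluded.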

[5] = biological target: T2, Bromodomain testis-specific protein; assay: Inhibition of BI-BODIPY binding to BRDT bromodomain 1 (29 to 134 residues) (unknown origin) expressed in Escherichia coli BL21(DE3) up to 1000 uM by fluorescence polarization assay
[6] = biological target: T1, Bromodomain-containing protein 4; assay: Inhibition of BI-BODIPY binding to BRD4 bromodomain 1 (42 to 168 residues)(unknown origin) expressed in Escherichia coli BL21(DE3) up to 1000 uM by fluorescence polarization assay

SMILES | IC50 [1] | Ki [1] | IC50 [2] | Ki [2] | ΔTm [4] | other results
CCn1c2c(c(=O)[nH]c1=O)C(c1ccc(C)cc1)C1=C(CN(CCc3ccc(OC)cc3)C1=O)N2 (stereo not given) | 480 nM | 100 nM | 1000 nM | 200 nM | – | IC50 (MM1.S): 2100 nM
CCn1c2c(c(=O)[nH]c1=O)C(c1ccc(C)cc1)C1=C(CN(CCc3ccc(O)cc3)C1=O)N2 (stereo not given) | 390 nM | 110 nM | 760 nM | 200 nM | – | Activity [3]: Active
CCn1c2c(c(=O)[nH]c1=O)C(c1ccccc1)C1=C(COC1=O)N2 (stereo not given) | – | 350 nM | – | 1400 nM | 0.99 °C | –
COc1ccc(C2C3=C(COC3=O)Nc3c2c(=O)n(C)c(=O)n3C)cc1 (stereo not given) | – | – | – | > 40000 nM | -0.48 °C | –
CCn1c2c(c(=O)[nH]c1=O)C(c1ccc(C)cc1)C1=C(CN(Cc3ccccc3)C1=O)N2 (stereo not given) | 240 nM | 190 nM | 550 nM | 230 nM | – | IC50 (MM1.S): 2100 nM
CCCn1c2c(c(=O)[nH]c1=O)C(c1ccccc1)C1=C(COC1=O)N2 (stereo not given) | – | 1200 nM | – | 2400 nM | 0.14 °C | –
COc1ccc(C2C3=C(COC3=O)Nc3c2c(=O)[nH]c(=O)n3C)cc1 (stereo not given) | – | – | – | > 40000 nM | -0.35 °C | –
CCn1c2c(c(=O)[nH]c1=O)C(c1ccc(C)cc1)C(C(=O)OC)=C(C)N2 (stereo not given) | – | – | – | – | – | inhibition [5]: inactive; inhibition [6]: inactive
CCn1c2c(c(=O)[nH]c1=O)C(c1ccc(C)cc1)C1=C(CN(CCc3ccccc3)C1=O)N2 (stereo not given) | 1000 nM | 140 nM | 1000 nM | 220 nM | – | IC50 (MM1.S): 1200 nM
CN1C(=O)CC/N=C(/c2ccc(Cl)cc2)c2cc(Cl)ccc21 | – | – | 220000 nM | – | – | –

More lines, main results first:

IC50 [1] | Ki [1] | IC50 [2] | Ki [2] | ΔTm [4] | SMILES | other results
– | 1200 nM | – | 4700 nM | -0.44 °C | CCn1c2c(c(=O)[nH]c1=O)C(c1ccc(C(F)(F)F)cc1)C1=C(COC1=O)N2 (stereo not given) | –
630 nM | 14000 nM | 2200 nM | – | – | C=CCN1CC2=C(C1=O)C(c1ccc(C)cc1)c1c(n(CC)c(=O)[nH]c1=O)N2 (stereo not given) | –
– | > 40000 nM | – | > 40000 nM | 0.06 °C | Cc1ccc(C2C3=C(COC3=O)Nc3c2c(=O)[nH]c(=O)n3C2CC2)cc1 (stereo not given) | –
– | > 40000 nM | – | > 40000 nM | – | CCn1c(=O)[nH]c(=O)c2c(-c3ccc(C)cc3)c3c(nc21)COC3=O | –
– | 300 nM | – | 1100 nM | 1.4 °C | CCn1c2c(c(=O)[nH]c1=O)C(c1ccc(Cl)cc1)C1=C(COC1=O)N2 (stereo not given) | –
– | 10000 nM | – | 23000 nM | 0.06 °C | CCn1c2c(c(=O)[nH]c1=O)C(c1ccc(C)cc1)C1=C(CCC1=O)N2 (stereo not given) | –
